Reference: ChEMBL document CHEMBL4602686, “A Meroisoprenoid, Heptenolides, and C-Benzylated Flavonoids from Sphaerocoryne gracilis ssp. gracilis” (J Nat Prod, 2020)
The source made the active and inactive calls. The calls are words filed in the database; no cut-off is given here.

Assays:
Hepacivirus hominis [1] = assay: Inhibition of (CAG)33/FF/HCV/Ren.pA51 mRNA cap-dependent translation assessed as reduction in firefly level at […] after 60 mins by dual luciferase reporter gene assay
Hepacivirus hominis [2] = assay: Inhibition of (CAG)33/FF/HCV/Ren.pA51 mRNA cap-independent translation assessed as reduction in renilla level at […] after 60 mins by dual luciferase reporter gene assay
Plasmodium falciparum [3] = assay: Antimalarial activity against chloroquine-sensitive Plasmodium falciparum 3D7 assessed as reduction in parasite growth at 20 uM incubated for 72 hrs by DAPI staining based fluorescence assay; assay type: functional, organism-based
In short: (§1)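 Asexual P. falciparum 3D7 growth read by a high-content imaging assay. Each compound was tested at one concentration: 20 μM for line 1 and 40 μM for line 2. The value is percentage growth inhibition. The 20 μM values are the mean of at least two independent measurements.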

Plasmodium falciparum [4] = assay: Antimalarial activity against chloroquine-resistant Plasmodium falciparum Dd2 assessed as reduction in parasite growth at 20 uM incubated for 72 hrs by DAPI saining based fluorescence assay; assay type: functional, organism-based
In short: (§2)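 P. falciparum Dd2 (chloroquine-resistant) growth read by high-content imaging. Isolates were screened at a single 40 μM concentration, and some were also given at 20 μM. Values are percentage growth inhibition, as the mean of at least two independent measurements.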

Plasmodium falciparum [5] = assay: Antimalarial activity against chloroquine-sensitive Plasmodium falciparum 3D7 assessed as reduction in parasite rowth incubated for 72 hrs by DAPI staining based fluorescence assay; assay type: functional, organism-based; conditions: 3D7, 72 h
Plasmodium falciparum [6] = assay: Antimalarial activity against chloroquine-sensitive Plasmodium falciparum 3D7 assessed as reduction in parasite growth at 40 uM incubated for 72 hrs by DAPI staining based fluorescence assay; assay type: functional, organism-based; in short: as §1
Plasmodium falciparum [7] = assay: Antimalarial activity against chloroquine-resistant Plasmodium falciparum Dd2 assessed as reduction in parasite growth at 40 uM incubated for 72 hrs by DAPI staining based fluorescence assay; assay type: functional, organism-based; in short: as §2
[8] = system: Plasmodium falciparum 3D7; assay: Selectivity ratio of IC50 for HEK293 cells to IC50 for antimalarial activity against Plasmodium falciparum 3D7; conditions: human, HEK293 cells versus Plasmodium falciparum 3D7
HEK293 = assay: Cytotoxicity against HEK293 cells; assay type: cell-based; conditions: Homo sapiens
Plasmodium falciparum [9] = assay: Antimalarial activity against chloroquine-resistant Plasmodium falciparum Dd2 assessed as reduction in parasite growth incubated for 72 hrs by DAPI staining based fluorescence assay; assay type: functional, organism-based; conditions: Dd2, 72 h
[10] = Cytotoxicity against HEK293 cells assessed as growth inhibition at 40 uM relative to control; assay type: cell-based; conditions: human, read-out: GI

Row | SMILES | inhibition (Hepacivirus hominis [1]) | inhibition (Hepacivirus hominis [2]) | Activity (Plasmodium falciparum [3]) | Activity (Plasmodium falciparum [4]) | IC50 (Plasmodium falciparum [5]) | other results
1 | O=c1cc(-c2ccccc2)oc2cc(O)cc(O)c12 | inactive | inactive | Active | Active |  | 
2 | O=c1cc(-c2ccccc2)oc2c(Cc3cccc(O)c3O)c(O)cc(O)c12 | inactive | inactive | Active | Active |  | 
3 | O=C1C=C/C(=C/[C@H](O)CO)O1 |  |  |  |  | 10.5 µM | 
4 | O=C1C[C@@H](c2ccccc2)Oc2cc(O)cc(O)c21 |  |  |  |  |  | Activity (Plasmodium falciparum [6]): inactive; Activity (Plasmodium falciparum [7]): inactive
5 | O=C1C[C@@H](c2ccccc2)Oc2c(Cc3ccccc3O)c(O)cc(O)c21 |  |  | Active | Active |  | 
6 | O=C1C[C@@H](c2ccccc2)Oc2c(Cc3cccc(O)c3O)c(O)c(Cc3cccc(O)c3O)c(O)c21 | inactive | inactive |  |  |  | Activity (Plasmodium falciparum [6]): inactive; Activity (Plasmodium falciparum [7]): inactive
7 | CC(=O)O[C@@H](/C=C1/C=CC(=O)O1)COC(=O)c1ccccc1 |  |  |  |  | 4.8 µM | selectivity ratio [8]: 3; IC50 (HEK293): 11.8 µM; IC50 (Plasmodium falciparum [9]): 6.7 µM
8 | O=C1C[C@@H](c2ccccc2)Oc2cc(O)c(Cc3ccccc3O)c(O)c21 |  |  | Active | Active |  | 
9 | O=C1C=C/C(=C/[C@H](O)COC(=O)c2ccccc2)O1 | inactive | inactive |  |  | 3.7 µM | 
10 | O=C1C[C@@H](c2ccccc2)Oc2cc(O)c(Cc3cccc(O)c3O)c(O)c21 | inactive | inactive | Active | Active |  | 
11 | CC(C)=CCC[C@@H](C)[C@H]1C[C@H](O)[C@@]2(C)C3=CC[C@H]4C(C)(C)[C@@H](O)CC[C@]4(C)C3=CC[C@]12C |  |  |  |  |  | Activity (Plasmodium falciparum [6]): inactive; Activity (Plasmodium falciparum [7]): inactive
12 | COC(=O)/C=C/C(=O)C[C@H](O)COC(=O)c1ccccc1 | inactive | inactive |  |  | 1.4 µM | IC50 (Plasmodium falciparum [9]): 4.1 µM; inhibition at 40 µM [10]: 100%
13 | C[C@@](O)(COC(=O)/C=C/c1ccccc1)[C@H](O)COC(=O)c1ccccc1 |  |  |  |  |  | Activity (Plasmodium falciparum [6]): inactive; Activity (Plasmodium falciparum [7]): inactive
14 | O=C1C[C@@H](c2ccccc2)Oc2c(Cc3ccccc3O)c(O)c(Cc3ccccc3O)c(O)c21 [DICHAMANETIN] |  |  |  |  | 9.3 µM | IC50 (Plasmodium falciparum [9]): 6.7 µM; inhibition at 40 µM [10]: 75%
